Assay results published in the M2OR odorant receptor database.
Positions count from the first letter of the chain named.

Key:
Details in all cases: stereoisomer not certain
O56A4 I247V = tested on: T1, O56A4 I247V
T1 sequence (whole entry): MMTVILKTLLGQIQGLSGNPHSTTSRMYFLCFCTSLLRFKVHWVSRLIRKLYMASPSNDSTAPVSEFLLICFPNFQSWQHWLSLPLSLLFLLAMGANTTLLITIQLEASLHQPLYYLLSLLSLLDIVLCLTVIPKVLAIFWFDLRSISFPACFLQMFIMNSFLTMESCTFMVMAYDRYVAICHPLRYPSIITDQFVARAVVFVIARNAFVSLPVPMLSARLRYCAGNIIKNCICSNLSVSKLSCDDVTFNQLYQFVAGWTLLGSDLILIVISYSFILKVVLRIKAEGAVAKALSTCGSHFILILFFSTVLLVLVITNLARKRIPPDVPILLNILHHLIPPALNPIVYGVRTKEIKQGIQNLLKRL
Summary of the method: (§1)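 Each entry records the cell line, G-protein, co-transfected protein and tags used. Methods varied with the source, often transient luciferase assays in mammalian cell lines. A receptor–molecule pair is called responsive (active) if the original authors judged its signal statistically different from baseline and non-responsive (inactive) otherwise.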

O56A4 = tested on: T2, O56A4
T2 sequence (whole entry): T1 sequence (whole entry) with V247I
Summary of the method: as §1

O56A5 V104L = tested on: T3, O56A5 V104L
T3 sequence (whole entry): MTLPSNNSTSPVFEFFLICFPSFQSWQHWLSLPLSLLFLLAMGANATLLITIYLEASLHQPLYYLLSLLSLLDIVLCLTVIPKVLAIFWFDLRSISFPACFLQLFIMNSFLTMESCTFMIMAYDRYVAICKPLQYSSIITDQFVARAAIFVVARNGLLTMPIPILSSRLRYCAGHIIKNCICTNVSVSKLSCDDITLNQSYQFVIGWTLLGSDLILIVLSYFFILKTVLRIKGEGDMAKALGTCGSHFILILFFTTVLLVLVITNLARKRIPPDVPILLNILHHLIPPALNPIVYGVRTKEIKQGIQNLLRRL
Summary of the method: as §1

O56B1 C106R L214F = tested on: T4, O56B1 C106R L214F
T4 sequence (whole entry): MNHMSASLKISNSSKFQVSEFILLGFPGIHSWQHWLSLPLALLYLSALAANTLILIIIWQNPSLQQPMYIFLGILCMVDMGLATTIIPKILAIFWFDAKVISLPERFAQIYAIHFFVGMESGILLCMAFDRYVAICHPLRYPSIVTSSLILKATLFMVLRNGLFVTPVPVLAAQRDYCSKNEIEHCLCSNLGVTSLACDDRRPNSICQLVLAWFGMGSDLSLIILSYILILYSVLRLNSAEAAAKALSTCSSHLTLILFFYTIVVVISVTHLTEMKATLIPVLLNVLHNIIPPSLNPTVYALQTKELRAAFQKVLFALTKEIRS
Summary of the method: as §1

O56B1 L214F = tested on: T5, O56B1 L214F
T5 sequence (whole entry): T4 sequence (whole entry) with R106C
Summary of the method: as §1

O56B4 = tested on: T6, O56B4
T6 sequence (whole entry): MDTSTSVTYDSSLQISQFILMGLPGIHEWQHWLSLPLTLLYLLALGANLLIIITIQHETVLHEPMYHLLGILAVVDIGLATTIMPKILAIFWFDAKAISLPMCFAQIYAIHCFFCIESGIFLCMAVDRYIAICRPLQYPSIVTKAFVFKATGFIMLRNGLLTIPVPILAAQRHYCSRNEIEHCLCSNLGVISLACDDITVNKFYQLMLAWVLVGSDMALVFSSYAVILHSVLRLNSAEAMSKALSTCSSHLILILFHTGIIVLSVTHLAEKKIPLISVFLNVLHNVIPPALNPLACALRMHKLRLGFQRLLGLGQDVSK
Summary of the method: as §1

O5AC2 = tested on: T7, O5AC2
T7 sequence (whole entry): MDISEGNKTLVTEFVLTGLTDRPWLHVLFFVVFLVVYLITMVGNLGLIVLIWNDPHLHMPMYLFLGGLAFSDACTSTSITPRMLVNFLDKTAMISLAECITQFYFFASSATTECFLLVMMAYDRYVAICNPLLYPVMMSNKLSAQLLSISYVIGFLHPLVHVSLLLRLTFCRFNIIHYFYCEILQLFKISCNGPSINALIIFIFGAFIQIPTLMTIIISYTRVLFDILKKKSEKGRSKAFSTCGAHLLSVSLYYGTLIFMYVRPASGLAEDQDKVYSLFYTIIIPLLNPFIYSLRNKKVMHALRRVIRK
Summary of the method: as §1

O5AK2 M92I = tested on: T8, O5AK2 M92I
T8 sequence (whole entry): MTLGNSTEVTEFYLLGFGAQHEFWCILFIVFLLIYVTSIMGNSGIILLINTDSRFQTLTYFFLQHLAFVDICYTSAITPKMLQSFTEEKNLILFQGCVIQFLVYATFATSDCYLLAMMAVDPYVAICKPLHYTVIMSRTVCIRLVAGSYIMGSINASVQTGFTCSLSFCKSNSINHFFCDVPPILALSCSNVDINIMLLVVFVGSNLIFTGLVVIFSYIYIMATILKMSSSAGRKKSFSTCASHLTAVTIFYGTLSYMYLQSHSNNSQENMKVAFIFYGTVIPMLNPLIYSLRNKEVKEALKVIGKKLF
Summary of the method: as §1

O5AN1 C142Y L289F = tested on: T9, O5AN1 C142Y L289F
T9 sequence (whole entry): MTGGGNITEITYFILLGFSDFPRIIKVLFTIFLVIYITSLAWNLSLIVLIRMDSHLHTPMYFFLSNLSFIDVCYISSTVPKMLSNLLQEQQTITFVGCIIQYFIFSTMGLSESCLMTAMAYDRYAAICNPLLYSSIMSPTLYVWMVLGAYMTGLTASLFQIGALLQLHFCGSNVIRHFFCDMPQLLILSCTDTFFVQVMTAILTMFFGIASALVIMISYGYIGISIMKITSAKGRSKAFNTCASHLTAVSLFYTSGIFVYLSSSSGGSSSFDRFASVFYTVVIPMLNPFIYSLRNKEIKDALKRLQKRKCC
Summary of the method: as §1

O5AN1 L289F = tested on: T10, O5AN1 L289F
T10 sequence (whole entry): T9 sequence (whole entry) with Y142C
Summary of the method: as §1

O5AP2 A105T = tested on: T11, O5AP2 A105T
T11 sequence (whole entry): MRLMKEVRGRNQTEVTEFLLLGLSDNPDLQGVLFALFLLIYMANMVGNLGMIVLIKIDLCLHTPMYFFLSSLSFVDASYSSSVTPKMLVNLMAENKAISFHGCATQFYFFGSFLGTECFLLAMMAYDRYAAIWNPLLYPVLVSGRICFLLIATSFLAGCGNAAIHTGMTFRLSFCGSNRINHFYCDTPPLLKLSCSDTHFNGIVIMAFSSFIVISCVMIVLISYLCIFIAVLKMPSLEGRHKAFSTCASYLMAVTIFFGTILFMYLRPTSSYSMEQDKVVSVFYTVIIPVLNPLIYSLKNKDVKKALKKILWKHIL
Summary of the method: as §1

O5AU1 = tested on: T12, O5AU1
T12 sequence (whole entry): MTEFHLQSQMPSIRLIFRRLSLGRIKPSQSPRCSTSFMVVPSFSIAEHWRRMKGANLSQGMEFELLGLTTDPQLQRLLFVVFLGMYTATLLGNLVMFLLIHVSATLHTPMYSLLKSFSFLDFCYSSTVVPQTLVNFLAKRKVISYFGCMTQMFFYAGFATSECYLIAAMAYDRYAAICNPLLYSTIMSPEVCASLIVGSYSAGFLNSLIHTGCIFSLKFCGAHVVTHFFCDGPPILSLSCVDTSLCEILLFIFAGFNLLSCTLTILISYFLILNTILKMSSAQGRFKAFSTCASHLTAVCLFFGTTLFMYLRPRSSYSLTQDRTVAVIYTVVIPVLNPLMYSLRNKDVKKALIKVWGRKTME
Summary of the method: as §1

O5H14 = tested on: T13, O5H14
T13 sequence (whole entry): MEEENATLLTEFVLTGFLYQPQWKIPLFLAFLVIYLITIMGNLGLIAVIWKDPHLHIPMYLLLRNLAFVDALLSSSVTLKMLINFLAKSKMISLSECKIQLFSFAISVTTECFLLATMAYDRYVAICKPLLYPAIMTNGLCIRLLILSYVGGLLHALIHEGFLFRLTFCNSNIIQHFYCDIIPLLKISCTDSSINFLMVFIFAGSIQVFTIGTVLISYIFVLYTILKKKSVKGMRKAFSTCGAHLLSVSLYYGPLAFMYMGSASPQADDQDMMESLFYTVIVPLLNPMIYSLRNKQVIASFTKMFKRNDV
Summary of the method: as §1

O5H15 V108I S148T T167S = tested on: T14, O5H15 V108I S148T T167S
T14 sequence (whole entry): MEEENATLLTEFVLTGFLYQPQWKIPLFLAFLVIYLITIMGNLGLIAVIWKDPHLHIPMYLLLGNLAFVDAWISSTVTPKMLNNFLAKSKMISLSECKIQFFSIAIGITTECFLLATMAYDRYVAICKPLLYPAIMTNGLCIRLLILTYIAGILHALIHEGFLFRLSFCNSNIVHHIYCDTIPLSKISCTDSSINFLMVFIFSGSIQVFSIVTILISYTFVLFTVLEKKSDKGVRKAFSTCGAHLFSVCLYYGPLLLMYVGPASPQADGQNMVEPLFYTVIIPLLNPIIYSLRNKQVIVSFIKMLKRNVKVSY
Summary of the method: as §1

O6C65 T222A = tested on: T15, O6C65 T222A
T15 sequence (whole entry): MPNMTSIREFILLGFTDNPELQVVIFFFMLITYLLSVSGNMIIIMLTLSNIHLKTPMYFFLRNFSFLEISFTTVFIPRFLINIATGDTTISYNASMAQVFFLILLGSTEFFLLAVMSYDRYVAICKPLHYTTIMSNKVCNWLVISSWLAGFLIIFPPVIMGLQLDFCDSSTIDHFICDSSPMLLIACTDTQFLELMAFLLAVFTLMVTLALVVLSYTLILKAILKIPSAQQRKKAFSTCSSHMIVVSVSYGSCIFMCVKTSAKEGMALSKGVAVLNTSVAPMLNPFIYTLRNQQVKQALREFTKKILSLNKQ
Summary of the method: as §1

O6C70 L181P = tested on: T16, O6C70 L181P
T16 sequence (whole entry): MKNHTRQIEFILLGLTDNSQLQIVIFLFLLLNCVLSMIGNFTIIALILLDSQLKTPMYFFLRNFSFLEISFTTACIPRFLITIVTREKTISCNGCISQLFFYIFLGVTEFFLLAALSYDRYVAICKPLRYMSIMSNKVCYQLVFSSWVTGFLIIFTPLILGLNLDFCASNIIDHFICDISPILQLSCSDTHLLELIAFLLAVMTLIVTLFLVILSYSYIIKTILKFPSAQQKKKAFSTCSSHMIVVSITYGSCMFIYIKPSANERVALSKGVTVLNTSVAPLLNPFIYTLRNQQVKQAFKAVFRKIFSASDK
Summary of the method: as §1

O7E24 S193F P242S = tested on: T17, O7E24 S193F P242S
T17 sequence (whole entry): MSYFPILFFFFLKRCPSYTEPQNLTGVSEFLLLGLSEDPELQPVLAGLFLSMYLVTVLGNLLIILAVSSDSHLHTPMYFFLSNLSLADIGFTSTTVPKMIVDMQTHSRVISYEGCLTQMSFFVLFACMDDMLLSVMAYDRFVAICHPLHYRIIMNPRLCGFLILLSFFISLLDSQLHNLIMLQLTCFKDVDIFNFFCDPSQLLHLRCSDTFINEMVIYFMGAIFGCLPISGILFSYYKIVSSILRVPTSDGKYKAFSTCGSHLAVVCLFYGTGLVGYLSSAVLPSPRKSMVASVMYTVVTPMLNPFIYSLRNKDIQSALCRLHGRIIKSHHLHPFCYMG
Summary of the method: as §1

O7E24 = tested on: T18, O7E24
T18 sequence (whole entry): T17 sequence (whole entry) with F193S
Summary of the method: as §1

OR10A2 (Homo sapiens) = biological target: T19, OR10A2 (Homo sapiens) (UniProt Q9H208)
T19 sequence (whole entry): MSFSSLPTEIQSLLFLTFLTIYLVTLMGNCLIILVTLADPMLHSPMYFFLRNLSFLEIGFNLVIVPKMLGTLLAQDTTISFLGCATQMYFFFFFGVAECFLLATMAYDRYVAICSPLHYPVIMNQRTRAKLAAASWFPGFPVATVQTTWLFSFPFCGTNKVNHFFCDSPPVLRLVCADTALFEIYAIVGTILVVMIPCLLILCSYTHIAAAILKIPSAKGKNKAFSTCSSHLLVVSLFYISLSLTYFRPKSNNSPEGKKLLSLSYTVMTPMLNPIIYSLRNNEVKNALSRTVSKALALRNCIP
Summary of the method: as §1

O5AN1 = tested on: T20, O5AN1
T20 sequence (whole entry): T9 sequence (whole entry) with K26T, Y142C, F159S, C190S, Q197R, V214I, Y221S, F289L, K309R
Summary of the method: as §1

Measured: odorant receptor agonist call

CCCC(S)CCOC(C)=O (stereo not given)
not listed: O5AN1
inactive: all other assays above

CC(CO)CS (stereo not given)
inactive: OR10A2 (Homo sapiens)

CCC1OC(C)=C(O)C1=O (stereo not given)
not listed: O5AN1
inactive: all other assays above

CC1CC=CCCCCCCCCCC(=O)C1 (stereo not given)
active: O5AN1
